Assay results of several laboratories.
Compare with care: the assays were run in different laboratories.
Cell line: MOLM-13
Observed: cell growth or viability

SMILES	technique	time	measurement	result
NNCCc1ccccc1	resazurin	96 h	EC50	> 2000 nM
CCCCN(Cc1ccc(C(=O)NO)cc1)C(=O)Nc1ccccc1	ATP luminescence	72 h	IC50	220 nM
Nc1nc(Nc2ccc3c(c2)CC[C@@H](N2CCCC2)CC3)nn1-c1cc2c(nn1)-c1ccccc1CCC2	trypan blue	72 h	IC50	167 nM
N[C@@H](CC(=O)N1CCN(C(c2ccc(F)cc2)c2ccc(F)cc2)CC1)C(=O)N1Cc2ccccc2C1	ATP luminescence	48 h	IC50	2030 nM
COc1cc(-c2ncn(/C=C\C(=O)OC(C)C)n2)cc(C(F)(F)F)c1	–	72 h	IC50	15 nM
N[C@H]1CC[C@H](N[C@@H]2C[C@H]2c2ccccc2)CC1	resazurin	96 h	EC50	0.21 nM
COc1cc(Nc2nccc(-c3cnn4nc(OC)ccc34)n2)cc(C(F)(F)F)c1	ATP luminescence	–	IC50	150 nM
C#CCN(C)Cc1ccccc1	resazurin	96 h	EC50	> 2000 nM
COc1cc(F)ccc1-c1cc(Nc2cc(CS(C)(=N)=O)ccn2)ncc1F (stereo not drawn)	–	24 h	GI50	93.8 nM
O=C(O)c1ccc(CN2CCC(CN[C@@H]3C[C@H]3c3ccccc3)CC2)cc1	resazurin	96 h	EC50	40.2 nM
CCCON(Cc1ccc(C(=O)NO)cc1)C(=O)Nc1ccccc1	ATP luminescence	72 h	IC50	239 nM
COc1cc2nccc(Oc3ccc(NC(=O)C4(C(=O)Nc5ccc(F)cc5)CC4)cc3)c2cc1OC	trypan blue	72 h	IC50	10 nM
CC[C@@H](C)[C@H](N)C(=O)N1Cc2ccccc2C1	ATP luminescence	48 h	IC50	1860 nM
CC(C)C[C@H](NC(=O)[C@H](Cc1ccccc1)NC(=O)c1cnccn1)B(O)O	ATP luminescence	–	IC50	4.5 nM
Cc1cc2c(cc1N1C(=O)c3cccc4c(CCCO)ccc(c34)C1=O)n(C)c(=O)n2C (racemic)	resazurin	–	GI50	1060 nM
